Experiments:
[1] = target: T1, Leucine-rich repeat serine/threonine-protein kinase 2 (Homo sapiens, UniProt Q5S007); assay: Inhibition of autophosphorylation of LRRK2 in human HEK293 cells; format: cell-based
[2] = Plasma protein binding in rat; format: ADME, cell-free; details: read-out: PPB (converted)
Procedure, shortened: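 Plasma protein binding measured in vitro in rat plasma; used to convert total clearance to unbound clearance and total to unbound plasma levels.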

[3] = tested on: MDR1 (human); assay: Apparent permeability from apical to basolateral side of MDCK cells expressing human MDR1; format: ADME, cell-based, Canis lupus familiaris; details: dog
Procedure, shortened: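 Transport measured in an MDCK cell line transfected with human P-gp (MDR1); apical-to-basolateral and basolateral-to-apical permeability determined; efflux ratio taken as (B−A)/(A−B).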

[4] = target: T2, Dual specificity protein kinase TTK (Homo sapiens, UniProt P33981); assay: Inhibition of TTK
T2 sequence (P33981 whole entry): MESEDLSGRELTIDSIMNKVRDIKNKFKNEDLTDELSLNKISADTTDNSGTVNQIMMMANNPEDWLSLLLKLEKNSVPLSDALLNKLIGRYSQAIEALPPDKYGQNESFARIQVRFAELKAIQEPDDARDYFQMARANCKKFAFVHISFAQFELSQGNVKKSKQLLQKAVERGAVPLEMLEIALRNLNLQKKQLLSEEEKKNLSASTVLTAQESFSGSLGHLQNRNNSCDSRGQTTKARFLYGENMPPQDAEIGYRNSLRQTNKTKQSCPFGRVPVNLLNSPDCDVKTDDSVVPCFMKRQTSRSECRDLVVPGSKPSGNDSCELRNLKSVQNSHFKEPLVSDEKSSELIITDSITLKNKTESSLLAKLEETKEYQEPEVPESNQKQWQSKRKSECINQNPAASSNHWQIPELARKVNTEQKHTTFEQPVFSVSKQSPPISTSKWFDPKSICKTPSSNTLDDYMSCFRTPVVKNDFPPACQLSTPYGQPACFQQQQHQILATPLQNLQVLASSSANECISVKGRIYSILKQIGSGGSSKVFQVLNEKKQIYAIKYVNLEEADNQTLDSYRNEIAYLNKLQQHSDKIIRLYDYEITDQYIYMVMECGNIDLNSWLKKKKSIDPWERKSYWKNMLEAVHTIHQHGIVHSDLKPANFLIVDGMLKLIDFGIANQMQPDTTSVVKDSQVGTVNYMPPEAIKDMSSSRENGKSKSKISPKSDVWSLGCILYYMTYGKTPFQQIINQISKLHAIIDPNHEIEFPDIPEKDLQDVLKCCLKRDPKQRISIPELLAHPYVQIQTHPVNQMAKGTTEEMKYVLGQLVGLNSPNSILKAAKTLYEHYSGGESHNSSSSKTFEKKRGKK
Procedure, shortened: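 TTK Ki determined in a Lanthascreen biochemical assay.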

[5] = Selectivity ratio of Ki for TTK to Ki for LRRK2
Procedure, shortened: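 Ratio computed as TTK Ki, from a Lanthascreen assay, divided by LRRK2 Ki from the biochemical assay.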

[6] = target: T3, Dual specificity protein kinase TTK (Homo sapiens) (UniProt P33981); assay: Inhibition of TTK at 0.1 uM
T3 sequence (whole entry): T2 sequence (P33981 whole entry)
Procedure, shortened: (§1)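 Percent inhibition of TTK activity measured at 0.1 μM and 1 μM in a kinase selectivity profiling panel.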

[7] = species on record: Mus musculus; assay: Genotoxicity in mouse by micronucleus study; format: toxicity, organism-based; details: in vivo
[8] = target: T3, Dual specificity protein kinase TTK (Homo sapiens); assay: Inhibition of TTK at 1 uM; procedure, shortened: as §1
[9] = Clearance in human hepatocytes; format: ADME, cell-based, Liver, Hepatocyte
Procedure, shortened: (§2)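 Metabolic stability determined in vitro in cryopreserved hepatocytes, human and rat.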

[10] = target: T1, Leucine-rich repeat serine/threonine-protein kinase 2; assay: Inhibition of LRRK2 using FAM-LRRKtide as substrate after 120 mins by microfluidic capillary electrophoresis assay
[11] = Clearance in rat hepatocytes; format: ADME, cell-based, Liver, Hepatocyte; procedure, shortened: as §2
[12] = tested on: PBL; assay: Genotoxicity in human PBL assessed as induction of micronuclei formation; format: toxicity, cell-based
[13] = Selectivity ratio of Ki for JAK2 to Ki for LRRK2
Procedure, shortened: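 Ratio computed as JAK2 Ki divided by LRRK2 Ki, both from biochemical assays.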

[14] = tested on: MDCK; assay: Efflux ratio of permeability from basolateral to apical over apical to basolateral side in MDCK cells expressing human MDR1; details: dog
[15] = Solubility of the compound; format: physicochemical
[16] = target: T4, Cytochrome P450 1A2 (Homo sapiens, UniProt P05177); assay: Time dependent inhibition of CYP1A2; format: ADME
T4 sequence (P05177 whole entry): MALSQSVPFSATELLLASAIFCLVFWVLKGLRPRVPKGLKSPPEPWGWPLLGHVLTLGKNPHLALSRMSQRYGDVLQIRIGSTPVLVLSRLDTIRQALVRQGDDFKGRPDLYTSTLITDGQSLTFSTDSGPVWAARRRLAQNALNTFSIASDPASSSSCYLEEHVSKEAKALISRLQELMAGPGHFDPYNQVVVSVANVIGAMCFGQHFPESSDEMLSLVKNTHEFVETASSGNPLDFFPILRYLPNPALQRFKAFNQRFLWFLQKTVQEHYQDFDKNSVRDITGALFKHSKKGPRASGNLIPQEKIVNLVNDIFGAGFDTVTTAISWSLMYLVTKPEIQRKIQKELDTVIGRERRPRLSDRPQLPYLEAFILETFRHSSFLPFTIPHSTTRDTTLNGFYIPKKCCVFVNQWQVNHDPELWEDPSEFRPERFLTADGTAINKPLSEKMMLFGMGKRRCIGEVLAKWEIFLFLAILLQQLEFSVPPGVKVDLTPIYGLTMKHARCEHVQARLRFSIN

[17] = target: ALK tyrosine kinase receptor (Homo sapiens) (UniProt Q9UM73); assay: Inhibition of ALK at 0.1 uM
Sequence of ALK tyrosine kinase receptor (Homo sapiens) (Q9UM73 19-1620 limits assumed): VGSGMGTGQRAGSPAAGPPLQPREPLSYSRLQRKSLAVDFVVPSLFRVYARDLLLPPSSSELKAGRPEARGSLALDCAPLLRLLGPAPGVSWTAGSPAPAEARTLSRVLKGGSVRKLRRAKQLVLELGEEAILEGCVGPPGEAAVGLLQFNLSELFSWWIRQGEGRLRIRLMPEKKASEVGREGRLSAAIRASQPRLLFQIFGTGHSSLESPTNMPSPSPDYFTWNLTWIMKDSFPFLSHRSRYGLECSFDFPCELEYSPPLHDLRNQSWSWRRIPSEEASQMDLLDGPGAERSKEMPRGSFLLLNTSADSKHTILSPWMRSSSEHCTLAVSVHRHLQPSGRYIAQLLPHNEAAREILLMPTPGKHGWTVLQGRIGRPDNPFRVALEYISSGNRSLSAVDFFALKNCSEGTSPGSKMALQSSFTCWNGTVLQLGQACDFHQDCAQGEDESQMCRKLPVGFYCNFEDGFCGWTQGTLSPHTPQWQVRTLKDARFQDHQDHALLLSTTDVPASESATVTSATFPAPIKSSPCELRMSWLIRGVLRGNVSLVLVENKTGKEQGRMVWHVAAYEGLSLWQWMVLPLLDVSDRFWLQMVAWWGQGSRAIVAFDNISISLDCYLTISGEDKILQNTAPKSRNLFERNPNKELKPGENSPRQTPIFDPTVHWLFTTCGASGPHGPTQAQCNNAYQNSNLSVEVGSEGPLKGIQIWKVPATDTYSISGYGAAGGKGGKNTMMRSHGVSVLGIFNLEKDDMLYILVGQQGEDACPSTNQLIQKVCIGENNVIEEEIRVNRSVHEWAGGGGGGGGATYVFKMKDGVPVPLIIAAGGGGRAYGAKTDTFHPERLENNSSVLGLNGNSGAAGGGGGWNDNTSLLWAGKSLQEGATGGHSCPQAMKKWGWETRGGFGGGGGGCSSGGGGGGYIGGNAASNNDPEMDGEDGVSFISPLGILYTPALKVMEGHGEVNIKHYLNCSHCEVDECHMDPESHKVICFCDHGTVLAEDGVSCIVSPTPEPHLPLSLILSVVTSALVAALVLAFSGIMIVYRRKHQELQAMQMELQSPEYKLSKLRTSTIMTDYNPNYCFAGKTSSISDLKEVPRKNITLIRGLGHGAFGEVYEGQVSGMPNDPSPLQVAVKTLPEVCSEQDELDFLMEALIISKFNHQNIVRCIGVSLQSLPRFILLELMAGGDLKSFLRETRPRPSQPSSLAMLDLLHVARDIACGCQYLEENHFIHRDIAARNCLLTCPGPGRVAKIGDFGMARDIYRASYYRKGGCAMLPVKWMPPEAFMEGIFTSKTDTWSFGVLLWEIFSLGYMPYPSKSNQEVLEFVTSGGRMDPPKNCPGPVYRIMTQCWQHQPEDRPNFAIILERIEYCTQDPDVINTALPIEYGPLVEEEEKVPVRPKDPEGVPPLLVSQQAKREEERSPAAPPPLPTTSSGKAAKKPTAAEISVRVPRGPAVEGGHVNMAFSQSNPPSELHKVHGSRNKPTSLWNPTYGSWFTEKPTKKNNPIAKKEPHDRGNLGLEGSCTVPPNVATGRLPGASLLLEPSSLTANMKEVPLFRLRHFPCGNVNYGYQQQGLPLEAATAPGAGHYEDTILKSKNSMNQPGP
Procedure, shortened: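 Percent inhibition measured in a commercial kinase selectivity profiling panel, with compound tested at a single concentration of 0.1 μM.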

[18] = Plasma protein binding in cynomolgus monkey; format: ADME, cell-free, Macaca fascicularis; details: read-out: PPB (converted)
[19] = target: T1, Leucine-rich repeat serine/threonine-protein kinase 2; details: 0.1 uM
[20] = tested on: Cynomolgus monkey; assay: Unbound plasma AUC (0 to 24 hrs) in cynomolgus monkey at 65 mg/kg, po administered for 7 days; format: ADME, organism-based, Macaca fascicularis; set-up: dose 65 mg/kg, route oral; details: in vivo
[21] = tested on: Cynomolgus monkey; assay: Unbound plasma AUC (0 to 24 hrs) in cynomolgus monkey at 25 mg/kg, po administered for 7 days; format: ADME, organism-based, Macaca fascicularis; set-up: dose 25 mg/kg, route oral; details: in vivo
[22] = tested on: Rattus norvegicus; assay: Unbound plasma AUC (0 to 24 hrs) in Sprague-Dawley rat at 100 mg/kg, po qd for 2 days; format: ADME, organism-based; set-up: dose 100 mg/kg, route oral; details: in vivo
[23] = tested on: Nucleic Acid; assay: Ratio of drug level CSF to unbound drug level in plasma in cynomolgus monkey at 10 to 65 mg/kg, po administered for 7 days; format: ADME, organism-based, Macaca fascicularis; set-up: dose 10-65 mg/kg, route oral; details: in vivo, 168 h
Procedure, shortened: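 Cynomolgus monkeys in a 7-day repeat-dose toxicity study at 10, 25 and 65 mg/kg. Terminal CSF and plasma levels were taken 24 h after the last dose on day 7. Plasma drug was converted to unbound using in vitro plasma protein binding, and the ratio is expressed as CSF over unbound plasma.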

[24] = tested on: Rattus norvegicus; assay: Genotoxicity in Sprague-Dawley rat assessed as micronucleated polychromatic erythrocytes in bone marrow at 100 mg/kg, po qd for 2 days; format: toxicity, organism-based; set-up: dose 100 mg/kg, route oral; details: in vivo, 48 h
[25] = Ratio of unbound drug level in brain to plasma in cynomolgus monkey at 10 to 65 mg/kg, po administered for 7 days; format: ADME, organism-based, Macaca fascicularis; set-up: dose 10-65 mg/kg, route oral; details: brain and plasma (unbound)
Procedure, shortened: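 Cynomolgus monkeys in a 7-day repeat-dose toxicity study at 10, 25 and 65 mg/kg. Terminal brain and CSF levels were taken 24 h after the day-7 dose. Total brain/plasma levels were converted to an unbound brain/unbound plasma ratio using in vitro plasma and brain protein binding values.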

[26] = tested on: Rattus norvegicus; assay: Unbound plasma AUC (0 to 24 hrs) in Sprague-Dawley rat at 100 mg/kg, po administered for 7 days; format: ADME, organism-based; set-up: dose 100 mg/kg, route oral; details: in vivo
[27] = tested on: Cynomolgus monkey; assay: Unbound plasma AUC (0 to 24 hrs) in cynomolgus monkey at 10 mg/kg, po administered for 7 days; format: ADME, organism-based, Macaca fascicularis; set-up: dose 10 mg/kg, route oral; details: in vivo
[28] = tested on: Rattus norvegicus; assay: Unbound plasma AUC (0 to 24 hrs) in Sprague-Dawley rat at 50 mg/kg, po administered for 7 days; format: ADME, organism-based; set-up: dose 50 mg/kg, route oral; details: in vivo
[29] = target: 5-hydroxytryptamine receptor 2B (Homo sapiens) (UniProt P41595); assay: Inhibition of recombinant human 5HT2B receptor expressed in CHO cells at 10 uM; format: cell-based
Sequence of 5-hydroxytryptamine receptor 2B (Homo sapiens) (P41595 whole entry): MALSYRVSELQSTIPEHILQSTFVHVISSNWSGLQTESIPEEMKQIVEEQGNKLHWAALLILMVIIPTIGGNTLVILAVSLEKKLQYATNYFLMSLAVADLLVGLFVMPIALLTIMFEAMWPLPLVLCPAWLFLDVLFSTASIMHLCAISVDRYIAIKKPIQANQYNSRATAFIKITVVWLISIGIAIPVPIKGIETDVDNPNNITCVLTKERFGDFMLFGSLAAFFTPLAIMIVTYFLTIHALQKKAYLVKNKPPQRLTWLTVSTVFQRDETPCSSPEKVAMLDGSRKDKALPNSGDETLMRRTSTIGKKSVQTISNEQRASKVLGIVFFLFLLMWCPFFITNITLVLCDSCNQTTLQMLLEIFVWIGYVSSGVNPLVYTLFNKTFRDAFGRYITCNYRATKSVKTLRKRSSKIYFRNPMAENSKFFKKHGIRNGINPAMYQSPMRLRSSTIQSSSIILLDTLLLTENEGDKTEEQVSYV

[30] = tested on: Mus musculus; assay: Inhibition of LRRK2 G2019S mutant phosphorylation at Ser1292 in po dosed BAC transgenic mouse brain after 1 to 24 hrs; format: functional, organism-based
Procedure, shortened: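 Single oral dose of 15 or 50 mg/kg in G2019S human LRRK2 BAC transgenic mice. Hippocampus sampled at 1, 3, 6 and 12 h (n = 4/dose) and at 24 h (n = 1) to measure pSer1292 LRRK2 and brain compound levels. Inhibition expressed relative to vehicle-dosed mice (n = 3), with a direct inhibition PK/PD model fitted.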

[31] = tested on: Rattus norvegicus; assay: Unbound plasma AUC (0 to 24 hrs) in Sprague-Dawley rat at 10 mg/kg, po administered for 7 days; format: ADME, organism-based; set-up: dose 10 mg/kg, route oral; details: in vivo
[32] = tested on: Rattus norvegicus; assay: Toxicity in Sprague-Dawley rat assessed as mortality at 10 to 100 mg/kg, po administered for 7 days; format: organism-based; set-up: dose 10-100 mg/kg, route oral; details: in vivo, 168 h
[33] = tested on: Mus musculus; assay: Inhibition of LRRK2 G2019S mutant phosphorylation at Ser1292 in ip dosed BAC transgenic mouse brain after 1 to 24 hrs; format: functional, organism-based
Procedure, shortened: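 Single ip injection of 10 or 50 mg/kg in BAC transgenic mice expressing human G2019S LRRK2. Hippocampus collected at 1, 2.5 or 6 h post-dose (n = 3/dose). pSer1292 LRRK2 and compound concentration measured in brain. Percent inhibition normalised to vehicle-dosed mice (n = 3), with a direct inhibition model fitted to the data.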

T1 sequence (Q5S007 whole entry): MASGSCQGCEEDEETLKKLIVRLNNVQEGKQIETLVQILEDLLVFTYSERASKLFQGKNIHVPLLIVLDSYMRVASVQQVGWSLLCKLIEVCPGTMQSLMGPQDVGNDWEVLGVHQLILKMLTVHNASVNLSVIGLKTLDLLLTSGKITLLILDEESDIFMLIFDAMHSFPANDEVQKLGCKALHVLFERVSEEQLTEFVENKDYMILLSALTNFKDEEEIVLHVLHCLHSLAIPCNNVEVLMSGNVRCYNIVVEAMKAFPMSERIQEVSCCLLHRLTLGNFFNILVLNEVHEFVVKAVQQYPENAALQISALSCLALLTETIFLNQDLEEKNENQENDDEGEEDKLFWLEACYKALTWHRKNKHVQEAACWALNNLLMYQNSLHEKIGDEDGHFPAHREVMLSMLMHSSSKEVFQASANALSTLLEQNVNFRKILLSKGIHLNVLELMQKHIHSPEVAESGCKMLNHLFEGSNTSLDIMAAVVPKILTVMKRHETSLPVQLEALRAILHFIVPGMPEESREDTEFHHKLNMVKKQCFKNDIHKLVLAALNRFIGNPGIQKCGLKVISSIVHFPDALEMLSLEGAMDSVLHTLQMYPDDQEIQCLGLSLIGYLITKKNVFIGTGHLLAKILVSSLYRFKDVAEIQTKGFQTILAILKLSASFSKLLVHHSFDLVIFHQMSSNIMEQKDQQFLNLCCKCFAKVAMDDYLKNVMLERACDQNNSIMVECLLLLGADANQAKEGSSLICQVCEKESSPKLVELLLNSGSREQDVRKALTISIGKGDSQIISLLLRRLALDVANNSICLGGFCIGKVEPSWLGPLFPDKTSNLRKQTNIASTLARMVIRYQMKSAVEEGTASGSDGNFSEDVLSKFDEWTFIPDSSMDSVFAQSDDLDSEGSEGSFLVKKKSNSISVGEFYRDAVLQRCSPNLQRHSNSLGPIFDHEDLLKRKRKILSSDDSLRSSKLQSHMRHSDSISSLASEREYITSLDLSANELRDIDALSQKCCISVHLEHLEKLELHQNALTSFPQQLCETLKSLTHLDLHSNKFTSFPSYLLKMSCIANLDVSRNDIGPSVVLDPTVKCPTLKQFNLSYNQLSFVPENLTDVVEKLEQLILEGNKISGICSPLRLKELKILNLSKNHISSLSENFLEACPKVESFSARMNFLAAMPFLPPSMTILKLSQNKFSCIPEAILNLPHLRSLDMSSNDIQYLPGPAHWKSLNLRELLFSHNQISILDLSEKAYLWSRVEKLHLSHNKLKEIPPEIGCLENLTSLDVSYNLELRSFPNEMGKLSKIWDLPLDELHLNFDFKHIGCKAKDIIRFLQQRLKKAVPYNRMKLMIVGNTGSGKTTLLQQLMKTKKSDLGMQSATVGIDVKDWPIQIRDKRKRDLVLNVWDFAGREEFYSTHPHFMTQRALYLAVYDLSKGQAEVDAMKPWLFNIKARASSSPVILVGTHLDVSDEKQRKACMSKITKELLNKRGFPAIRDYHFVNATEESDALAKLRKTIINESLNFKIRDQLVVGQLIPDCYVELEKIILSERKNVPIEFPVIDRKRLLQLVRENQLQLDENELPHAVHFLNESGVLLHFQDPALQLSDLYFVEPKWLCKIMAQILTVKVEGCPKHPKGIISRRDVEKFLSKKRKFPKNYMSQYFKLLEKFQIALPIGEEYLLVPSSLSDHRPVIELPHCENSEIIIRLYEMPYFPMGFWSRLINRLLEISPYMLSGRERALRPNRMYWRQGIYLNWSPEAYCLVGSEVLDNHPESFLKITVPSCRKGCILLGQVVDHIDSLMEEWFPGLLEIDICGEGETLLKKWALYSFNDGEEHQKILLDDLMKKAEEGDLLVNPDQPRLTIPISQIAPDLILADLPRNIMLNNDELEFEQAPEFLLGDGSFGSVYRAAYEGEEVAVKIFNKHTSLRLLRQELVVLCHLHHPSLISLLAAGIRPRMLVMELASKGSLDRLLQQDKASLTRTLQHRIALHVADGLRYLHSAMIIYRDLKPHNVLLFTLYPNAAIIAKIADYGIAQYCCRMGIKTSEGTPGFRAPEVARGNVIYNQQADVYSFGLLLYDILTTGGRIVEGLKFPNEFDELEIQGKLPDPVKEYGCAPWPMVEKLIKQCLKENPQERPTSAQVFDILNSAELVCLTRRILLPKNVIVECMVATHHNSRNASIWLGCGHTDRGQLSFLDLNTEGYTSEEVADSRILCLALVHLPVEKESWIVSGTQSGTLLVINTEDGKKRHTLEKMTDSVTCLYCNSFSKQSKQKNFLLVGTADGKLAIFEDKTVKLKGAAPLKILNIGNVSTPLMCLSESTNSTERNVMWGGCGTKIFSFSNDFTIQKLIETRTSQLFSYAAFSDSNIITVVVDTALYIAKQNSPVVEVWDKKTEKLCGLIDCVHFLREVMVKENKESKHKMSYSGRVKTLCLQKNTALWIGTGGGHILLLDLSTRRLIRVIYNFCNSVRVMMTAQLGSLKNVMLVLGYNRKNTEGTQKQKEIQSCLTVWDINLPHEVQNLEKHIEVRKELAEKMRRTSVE

Compound | IC50 [1] [nM] | fraction unbound [2] | Papp A→B [3] [×10⁻⁶ cm/s] | Ratio Ki [5] | inhibition [6] [%] | CLhep predicted [9] [mL/min/kg] | Ki [10] [nM] | CLhep predicted [11] [mL/min/kg] | Ratio Ki [13] | Ratio [14] | other results
CNc1nc(Nc2ccc(C(=O)N3CCOCC3)cc2OC)ncc1C(F)(F)F | 9 | 0.137 | 18.2 | 13 | 55 | 1.8 | 2 | 7.6 | > 1930 | 1.2 | Ki [4]: 25 nM; Activity [7]: Toxic; inhibition [8]: 98%; Activity [12]: Toxic
CNc1nc(Nc2ccc(-c3nnnn3C)cc2Cl)ncc1C(F)(F)F | 100 |  |  | 3.3 |  |  | 8 |  |  | 0.7 | solubility [15]: Insoluble; inhibition (INH) [16]: Active
CCNc1nc(Nc2cc(F)c(C(=O)N3CCOCC3)cc2OC)ncc1C(F)(F)F | 9 | 0.034 | 10.4 | 53 | > 65 | 3.2 | 1 | 14 | > 3200 | 0.9 | inhibition [17]: > 65%; fraction unbound [18]: 0.055; inhibition [19]: > 65%; fAUC [20]: 7.8 µM·h; fAUC [21]: 3.1 µM·h; fAUC [22]: 5.95 µM·h; Ratio [23]: 0.82; Activity [24]: Non-toxic; Kp uu at 168 h [25]: 0.6; fAUC [26]: 4.7 µM·h; fAUC [27]: 0.8 µM·h; fAUC [28]: 3.9 µM·h; inhibition [29]: > 70%; inhibition [30]: Dose-dependent effect; fAUC [31]: 0.8 µM·h; Activity [32]: Non-toxic; inhibition [33]: Dose-dependent effect
